Experimental data reported in ChEMBL document CHEMBL1129588, “Development of potent thrombin receptor antagonist peptides” (J Med Chem, 1996).
Starred links: 1 amine or outer side, 2 acyl side, 3 side chain; linkers in the order of their positions; H or OH if unused. Non-standard residues stand in square brackets, D forms with d. Residues, ends and D or L forms follow the SMILES beside them. *: point of attachment. X7 = CC(=O)N(C(=O)/C=C/c1ccc(F)cc1)[C@@H](Cc1ccc(F)cc1)C(=O)*; X9 = CCC(=O)c1cccc(N([C@@H](Cc2ccc(F)cc2)C(=O)[*:2])[*:1])c1; X3 = CC(=O)N(C(=O)/C=C/c1ccccc1)[C@@H](Cc1ccc(F)cc1)C(=O)*; Phe(4-guanidino) = N=C(N)Nc1ccc(C[C@H](N)C(=O)O)cc1; Phe(4-F) = N[C@@H](Cc1ccc(F)cc1)C(=O)O; 2Nal = N[C@@H](Cc1ccc2ccccc2c1)C(=O)O; Benzoyl(4-Cl) = O=C(c1ccc(Cl)cc1)*; Tic = O=C(O)[C@@H]1Cc2ccccc2CN1; X10 = O=C(c1c[nH]c2ccccc12)*; X5 = O=C(c1cc2ccccc2[nH]1)*; Orn = NCCC[C@H](N)C(=O)O; Thz = O=C(O)[C@@H]1CSCN1; βAla = NCCC(=O)O

Columns and labels:
[1] = Concentration to stimulate human platelet aggregation; format: functional
Summary of the method: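 Peptides were added alone to gel-filtered human platelets, and aggregation was read by microtiter turbidity. EC₅₀ is the concentration stimulating 50% of maximum aggregation. N is the number of determinations. A peptide is called a partial agonist where maximum aggregation was not reached experimentally.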

[2] = biological target: T1, Proteinase-activated receptor 1 (Homo sapiens, UniProt P25116)
T1 sequence (P25116 whole entry): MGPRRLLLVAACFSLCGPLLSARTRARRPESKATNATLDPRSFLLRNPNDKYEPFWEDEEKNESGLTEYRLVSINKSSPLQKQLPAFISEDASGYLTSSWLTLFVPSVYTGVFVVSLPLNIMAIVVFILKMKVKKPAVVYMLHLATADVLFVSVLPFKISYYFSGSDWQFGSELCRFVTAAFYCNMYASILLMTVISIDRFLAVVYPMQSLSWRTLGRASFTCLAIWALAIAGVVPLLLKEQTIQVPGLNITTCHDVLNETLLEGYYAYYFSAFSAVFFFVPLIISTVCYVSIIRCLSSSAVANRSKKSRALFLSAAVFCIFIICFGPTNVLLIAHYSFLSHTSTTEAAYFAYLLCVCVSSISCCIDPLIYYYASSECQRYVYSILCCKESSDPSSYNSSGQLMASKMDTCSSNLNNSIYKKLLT

Row | Compound | EC50 [1] | IC50 [2]
1 | CC(=O)NCCC(=O)N[C@@H](Cc1ccccc1)C(=O)N[C@@H](CC(C)C)C(=O)N[C@@H](CC(C)C)C(=O)N[C@@H](CCCN=C(N)N)C(N)=O (Ac-[βAla]FLLR-NH2) | 1.8 µM | –
2 | CC(C)C[C@H](NC(=O)[C@H](Cc1ccc(NC(=N)N)cc1)NC(=O)[C@H](Cc1ccc(F)cc1)NC(=O)[C@@H](N)CO)C(=O)N[C@@H](CCCN=C(N)N)C(N)=O (H-S[Phe(4-F)][Phe(4-guanidino)]LR-NH2) | 0.04 µM | –
3 | CC(C)C[C@H](NC(=O)[C@H](CC(C)C)NC(=O)[C@H](CCc1ccccc1)NC(=O)[C@@H](N)CO)C(=O)N[C@@H](CCCN=C(N)N)C(N)=O | > 300 µM | –
4 | CC(C)C[C@H](NC(=O)[C@@H]1Cc2ccccc2CN1C(=O)[C@H](Cc1ccc(F)cc1)NC(=O)[C@@H](N)CO)C(=O)N[C@@H](CCCN=C(N)N)C(N)=O (H-S[Phe(4-F)][Tic]LR-NH2) | 0.47 µM | –
5 | CC(C)C[C@H](NC(=O)[C@H](CC(C)C)NC(=O)[C@H](Cc1ccc(I)cc1)NC(=O)[C@@H](N)CO)C(=O)N[C@@H](CCCN=C(N)N)C(N)=O | 9.27 µM | –
6 | CC(=O)N1CSC[C@H]1C(=O)N[C@@H](Cc1ccccc1)C(=O)N[C@@H](CC(C)C)C(=O)N[C@@H](CC(C)C)C(=O)N[C@@H](CCCN=C(N)N)C(N)=O (Ac-[Thz]FLLR-NH2) | > 300 µM | –
7 | CC(C)C[C@H](NC(=O)[C@H](CC(C)C)NC(=O)[C@H](Cc1ccc(N)cc1)NC(=O)[C@@H](N)CO)C(=O)N[C@@H](CCCN=C(N)N)C(N)=O | 18 µM | –
8 | CC(=O)N(C(=O)/C=C/c1ccccc1)[C@@H](Cc1ccc(F)cc1)C(=O)N[C@@H](CCc1ccccc1)C(=O)N[C@@H](CC(C)C)C(=O)N[C@@H](CCCN=C(N)N)C(N)=O | – | 0.63 µM
9 | CC(=O)N(C(=O)/C=C/c1ccccc1)[C@@H](Cc1ccc(F)cc1)C(=O)N[C@@H](CCN=C(N)N)C(=O)N[C@@H](CC(C)C)C(=O)N[C@@H](CCCN=C(N)N)C(N)=O | – | 0.028 µM
10 | CC(=O)N(C(=O)/C=C/c1ccccc1)[C@@H](Cc1ccc(F)cc1)C(=O)N[C@@H](Cc1ccc(Cl)cc1)C(=O)N[C@@H](CC(C)C)C(=O)N[C@@H](CCCN=C(N)N)C(N)=O | – | 4.71 µM
11 | CC(=O)N(C(=O)c1ccccc1N)[C@@H](Cc1ccc(F)cc1)C(=O)N[C@@H](Cc1ccc(NC(=N)N)cc1)C(=O)N[C@@H](CC(C)C)C(=O)N[C@@H](CCCN=C(N)N)C(N)=O | – | 1 µM
12 | CCC(=O)c1cccc(N(C(C)=O)[C@@H](Cc2ccc(F)cc2)C(=O)N[C@@H](Cc2ccc(NC(=N)N)cc2)C(=O)N[C@@H](CC(C)C)C(=O)N[C@@H](CCCN=C(N)N)C(=O)N[C@@H](CCCN=C(N)N)C(N)=O)c1 (Ac-[X9][Phe(4-guanidino)]LRR-NH2) | – | 0.009 µM
13 | CC(=O)N(C(=O)/C=C/c1ccccc1)[C@@H](Cc1ccc(F)cc1)C(=O)N[C@@H](CCCCN)C(=O)N[C@@H](CC(C)C)C(=O)N[C@@H](CCCN=C(N)N)C(N)=O | – | 0.039 µM
14 | CC(=O)N(C(=O)Cc1ccc2ccccc2c1)[C@@H](Cc1ccc(F)cc1)C(=O)N[C@@H](Cc1ccc(NC(=N)N)cc1)C(=O)N[C@@H](CC(C)C)C(=O)N[C@@H](CCCN=C(N)N)C(N)=O | – | 0.295 µM
15 | CC(=O)N(C(=O)/C=C/c1ccccc1)[C@@H](Cc1ccc(F)cc1)C(=O)N[C@@H](Cc1ccc(NC(=N)N)cc1)C(N)=O | – | 0.78 µM
16 | C=CC(=O)c1ccsc1N(C(C)=O)[C@@H](Cc1ccc(F)cc1)C(=O)N[C@@H](Cc1ccc(NC(=N)N)cc1)C(=O)N[C@@H](CC(C)C)C(=O)N[C@@H](CCCN=C(N)N)C(N)=O | – | 0.023 µM
17 | CC(=O)N(C(=O)/C=C/c1ccccc1)[C@@H](Cc1ccc(F)cc1)C(=O)N[C@@H](Cc1ccccc1)C(=O)N[C@@H](CC(C)C)C(=O)N[C@@H](CCCN=C(N)N)C(N)=O | – | 1.12 µM
18 | CC(=O)N(C(=O)/C=C/c1ccccc1)[C@@H](Cc1cccnc1)C(=O)N[C@@H](Cc1ccc(NC(=N)N)cc1)C(=O)N[C@@H](CC(C)C)C(=O)N[C@@H](CCCN=C(N)N)C(N)=O | – | 3.44 µM
19 | CC(=O)N(C(=O)/C=C/c1cccc(Cl)c1)[C@@H](Cc1ccc(F)cc1)C(=O)N[C@@H](Cc1ccc(NC(=N)N)cc1)C(=O)N[C@@H](CC(C)C)C(=O)N[C@@H](CCCN=C(N)N)C(N)=O | – | 0.041 µM
20 | CC(=O)N(C(=O)/C=C/c1ccccc1)[C@@H](CC1CCCCC1)C(=O)N[C@@H](Cc1ccc(NC(=N)N)cc1)C(=O)N[C@@H](CC(C)C)C(=O)N[C@@H](CCCN=C(N)N)C(N)=O | – | 0.093 µM
21 | CC(=O)N(C(=O)/C=C/c1ccccc1)[C@@H](Cc1ccc(F)cc1)C(=O)N[C@@H](CCCCN=C(N)N)C(=O)N[C@@H](CC(C)C)C(=O)N[C@@H](CCCN=C(N)N)C(N)=O | – | 0.012 µM

Row | Compound | EC50 [1] | IC50 [2]
22 | CC(C)C[C@H](NC(=O)[C@H](CC(C)C)NC(=O)[C@H](Cc1ccc(NC(=N)N)cc1)NC(=O)[C@@H](N)CO)C(=O)N[C@@H](CCCN=C(N)N)C(N)=O | > 300 µM | –
23 | CC(C)C[C@H](NC(=O)[C@H](Cc1ccc2ccccc2c1)NC(=O)[C@H](Cc1ccc(F)cc1)NC(=O)[C@@H](N)CO)C(=O)N[C@@H](CCCN=C(N)N)C(N)=O (H-S[Phe(4-F)][2Nal]LR-NH2) | 0.08 µM | –
24 | CC(C)C[C@H](NC(=O)[C@H](Cc1ccc(NC(=N)N)cc1)NC(=O)[C@H](Cc1ccc(F)cc1)NC(=O)c1c[nH]c2ccccc12)C(=O)N[C@@H](CCCN=C(N)N)C(N)=O (X10-[Phe(4-F)][Phe(4-guanidino)]LR-NH2) | – | 0.019 µM
25 | CC(C)C[C@H](NC(=O)[C@H](Cc1ccc(NC(=N)N)cc1)NC(=O)[C@H](Cc1ccc(F)cc1)NC(=O)c1cc2ccccc2[nH]1)C(=O)N[C@@H](CCCN=C(N)N)C(N)=O (X5-[Phe(4-F)][Phe(4-guanidino)]LR-NH2) | – | 0.024 µM
26 | CC(C)C[C@H](NC(=O)[C@H](CC(C)C)NC(=O)[C@H](Cc1ccc(F)cc1)NC(=O)[C@@H](N)CO)C(=O)N[C@@H](CCCN=C(N)N)C(N)=O | 0.13 µM | –
27 | COc1ccc(/C=C/C(=O)N(C(C)=O)[C@@H](Cc2ccc(F)cc2)C(=O)N[C@@H](Cc2ccc(NC(=N)N)cc2)C(=O)N[C@@H](CC(C)C)C(=O)N[C@@H](CCCN=C(N)N)C(N)=O)cc1 | – | 0.04 µM
28 | CC(=O)N(C(=O)/C=C/c1ccccc1)[C@@H](Cc1ccc(F)cc1)C(=O)N[C@@H](Cc1ccc(N)cc1)C(=O)N[C@@H](CC(C)C)C(=O)N[C@@H](CCCN=C(N)N)C(N)=O | – | 0.37 µM
29 | CC(=O)N(C(=O)/C=C/c1ccc(C)cc1)[C@@H](Cc1ccc(F)cc1)C(=O)N[C@@H](Cc1ccc(NC(=N)N)cc1)C(=O)N[C@@H](CC(C)C)C(=O)N[C@@H](CCCN=C(N)N)C(N)=O (stereo in doubt; 63) | – | 0.043 µM
30 | CC(=O)N(C(=O)/C=C/c1ccccc1)[C@@H](Cc1ccc(F)cc1)C(=O)N[C@@H](Cc1ccc(NC(=N)N)cc1)C(=O)N[C@@H](CC(C)C)C(=O)N[C@@H](CCCN)C(=O)CC(N)=O | – | 0.044 µM
31 | CC(=O)N(C(=O)/C=C/c1ccccc1)[C@@H](Cc1ccc(F)cc1)C(=O)N[C@@H](Cc1ccc(NC(=N)N)cc1)C(=O)N[C@@H](CC(C)C)C(=O)N[C@@H](CCCN=C(N)N)C(=O)N[C@@H](CCCN)C(N)=O (X3-[Phe(4-guanidino)]LR[Orn]-NH2) | – | 0.0066 µM
32 | CC(=O)N(C(=O)/C=C/c1ccccc1)[C@@H](Cc1ccc(F)cc1)C(=O)N[C@@H](Cc1ccc2ccccc2c1)C(=O)N[C@@H](CC(C)C)C(=O)N[C@@H](CCCN=C(N)N)C(N)=O | – | 0.246 µM
33 | CC(=O)N(C(=O)/C=C/c1ccccc1)[C@@H](Cc1ccc(F)cc1)C(=O)N[C@@H](Cc1ccc(NC(=N)N)cc1)C(=O)N[C@@H](CC(C)C)C(=O)N[C@@H](CCCN=C(N)N)C(=O)N[C@@H](CCCN)C(=O)CCC(N)=O | – | 0.0219 µM
34 | CC(=O)N(Oc1c[nH]c2ccccc12)[C@@H](Cc1ccc(F)cc1)C(=O)N[C@@H](Cc1ccc(NC(=N)N)cc1)C(=O)N[C@@H](CC(C)C)C(=O)N[C@@H](CCCN=C(N)N)C(N)=O | – | 0.13 µM
35 | CC(=O)N(C(=O)c1ccc(-c2ccccc2)cc1)[C@@H](Cc1ccc(F)cc1)C(=O)N[C@@H](Cc1ccc(NC(=N)N)cc1)C(=O)N[C@@H](CC(C)C)C(=O)N[C@@H](CCCN=C(N)N)C(N)=O | – | 0.046 µM
36 | CC(=O)N(C(=O)/C=C/c1ccc(C)cc1)[C@@H](Cc1ccc(F)cc1)C(=O)N[C@@H](Cc1ccc(NC(=N)N)cc1)C(=O)N[C@@H](CC(C)C)C(=O)N[C@@H](CCCN=C(N)N)C(N)=O (stereo in doubt; 45) | – | 0.034 µM
37 | CC(=O)N(C(=O)/C=C/c1ccc(F)cc1)[C@@H](Cc1ccc(F)cc1)C(=O)N[C@@H](Cc1ccc(NC(=N)N)cc1)C(=O)N[C@@H](CC(C)C)C(=O)N[C@@H](CCCN=C(N)N)C(=O)N[C@@H](CCCN=C(N)N)C(N)=O (X7-[Phe(4-guanidino)]LRR-NH2) | – | 0.019 µM
38 | CC(=O)N(c1cccnc1)[C@@H](Cc1ccc(F)cc1)C(=O)N[C@@H](Cc1ccc(NC(=N)N)cc1)C(=O)N[C@@H](CC(C)C)C(=O)N[C@@H](CCCN=C(N)N)C(N)=O | – | 0.95 µM
39 | CC(=O)N(C(=O)/C=C/c1ccccc1)[C@@H](Cc1cccs1)C(=O)N[C@@H](Cc1ccc(NC(=N)N)cc1)C(=O)N[C@@H](CC(C)C)C(=O)N[C@@H](CCCN=C(N)N)C(N)=O | – | 0.042 µM
40 | CC(=O)N(C(=O)/C=C/c1ccccc1)[C@@H](Cc1ccc(F)cc1)C(=O)N[C@@H](Cc1ccc(NC(=N)N)cc1)C(=O)N[C@@H](CC(C)C)C(=O)N[C@@H](CCCN=C(N)N)C(N)=O | – | 0.0078 µM
41 | CC(C)C[C@H](NC(=O)[C@H](Cc1ccc(NC(=N)N)cc1)NC(=O)[C@H](Cc1ccc(F)cc1)NC(=O)c1ccc(Cl)cc1)C(=O)N[C@@H](CCCN=C(N)N)C(N)=O ({Benzoyl(4-Cl)}-[Phe(4-F)][Phe(4-guanidino)]LR-NH2) | – | 0.026 µM
42 | CC(=O)N(c1ccsc1)[C@@H](Cc1ccc(F)cc1)C(=O)N[C@@H](Cc1ccc(NC(=N)N)cc1)C(=O)N[C@@H](CC(C)C)C(=O)N[C@@H](CCCN=C(N)N)C(N)=O | – | 0.31 µM
